The target in data set [1] is PSMA (Homo sapiens, UniProt Q04609). In words: NAALADase assay. The class given is biochemical.
Data set [2] is described as follows: Electronic / fluorescence properties. The class given is physicochemical. In short, it runs like this: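 Test compound (Re tricarbonyl complex) dissolved in ethylene glycol, measured under air or after argon purging. […] Lifetime was measured by a frequency-domain method with 370 nm LED excitation and 540–600 nm bandpass collection. Quantum yield was obtained by the optically dilute method against aerated aqueous [Ru(bpy)3]Cl2 (φ = 0.028, excitation 455 nm).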

The test system of data set [3] is PSMA+ PC3 PIP cells. In words: In vitro fluorescence microscopy in PC3 PIP and PC3 flu cells. The class given is cell-based, human. The following applies: excitation 494 nm, emission 628 nm. In short, it runs like this:
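PC3 PIP and PC3 flu cells (10000 per well) were attached overnight at 37 °C in 5% CO2. […] Wells were washed with warm medium for 30 s, mounted, dried 20 min, held overnight at 4 °C, then imaged.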

Where [4] appears, read: LNCaP cell extracts, Cheng–Prusoff conversion.

By Ki is commonly meant the dissociation constant of the complex between target and ligand, obtained from inhibition or displacement. Higher therefore signals lower affinity.

Read-outs that look alike come from different tables or passages of the source.

PSMA, sequence (Q04609 whole entry): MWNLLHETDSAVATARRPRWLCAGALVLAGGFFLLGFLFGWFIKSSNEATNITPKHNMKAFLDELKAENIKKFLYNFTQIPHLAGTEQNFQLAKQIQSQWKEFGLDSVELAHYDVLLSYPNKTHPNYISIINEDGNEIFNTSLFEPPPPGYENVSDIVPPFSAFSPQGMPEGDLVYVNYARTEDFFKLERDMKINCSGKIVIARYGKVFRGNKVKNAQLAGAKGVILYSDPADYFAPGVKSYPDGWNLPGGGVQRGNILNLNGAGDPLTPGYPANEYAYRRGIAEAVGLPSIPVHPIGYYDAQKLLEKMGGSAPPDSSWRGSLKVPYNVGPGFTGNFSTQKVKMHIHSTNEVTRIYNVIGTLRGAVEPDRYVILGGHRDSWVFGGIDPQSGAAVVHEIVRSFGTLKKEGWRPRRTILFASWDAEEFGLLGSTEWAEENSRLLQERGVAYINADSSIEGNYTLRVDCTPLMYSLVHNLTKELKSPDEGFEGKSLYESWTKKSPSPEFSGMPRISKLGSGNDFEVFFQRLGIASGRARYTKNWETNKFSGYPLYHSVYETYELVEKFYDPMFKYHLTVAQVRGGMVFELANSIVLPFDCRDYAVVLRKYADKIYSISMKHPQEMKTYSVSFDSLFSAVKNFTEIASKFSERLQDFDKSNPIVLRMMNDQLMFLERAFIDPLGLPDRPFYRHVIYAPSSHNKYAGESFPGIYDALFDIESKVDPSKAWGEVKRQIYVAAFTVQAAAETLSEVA

`O=C(O)CCC(NC(=O)NC(CCCCNC(=O)CCCCCCC(=O)NC(CCCCN(Cc1ccccn1)Cc1ccccn1)C(=O)O)C(=O)O)C(=O)O` (centres unmarked) [Compound L1, 2-[3-(5-{7-[5-(Bis-pyridin-2-ylmethyl-amino)-1-carboxy-pentylcarbamoyl]-heptanoylamino}-1-carboxy-pentyl)-ureido]-pentanedioic Acid] returned a Ki in data set [1] of 15.2 nM.
In data set [1] (setting [4]), `O=C(O)CCC(NC(=O)NC(CCCCNC(=O)CCCCCCC(=O)NC(CCCCN(Cc1ccccn1)Cc1ccccn1)C(=O)O)C(=O)O)C(=O)O.[Br-].[C-]#[O+].[C-]#[O+].[C-]#[O+].[Re+]` (stereo not drawn) [ReL1, Tricarbonyl (2-[3-(5-{7-[5-(bis-pyridin-2-ylmethyl-amino)-1-carboxy-pentylcarbamoyl]-heptanoylamino}-1-carboxy-pentyl)-ureido]-pentanedioic acid) rhenium bromide] showed a Ki of 10.8 nM.
`O=C(O)CCC(NC(=O)NC(CCCCNC(=O)CCCCCCCN(Cc1ccccn1)Cc1ccccn1)C(=O)O)C(=O)O.[Br-].[C-]#[O+].[C-]#[O+].[C-]#[O+].[Re+]` (stereo not drawn) [ReL5, Tricarbonyl(2-(3-{5-[8-(bis-pyridin-2-ylmethyl-amino)-octanoylamino]-1-carboxy-pentyl}-ureido)-pentanedioic acid)rhenium bromide] yielded a Ki in data set [1] (setting [4]) of 0.91 nM.
Turning to `O=C(O)CCC(NC(=O)NC(CCCCNC(=O)CCCCCCC(=O)NCCCCCCN(Cc1ccccn1)Cc1ccccn1)C(=O)O)C(=O)O.[Br-].[C-]#[O+].[C-]#[O+].[C-]#[O+].[Re+]` (stereo not drawn) [ReL7, Tricarbonyl(2-[3-(5-{7-[6-(Bis-pyridin-2-ylmethyl-amino)-hexylcarbamoyl]-heptanoylamino}-1-carboxy-pentyl)-ureido]-pentanedioic acid)rhenium bromide], in data set [1] (setting [4]), affinity was put at a Ki of 2.06 nM.
In data set [1] (setting [4]), `O=C(O)CCC(NC(=O)NC(CCCCNC(=O)CCCCCCC(=O)NCCCCC(C(=O)O)N(Cc1ccccn1)Cc1ccccn1)C(=O)O)C(=O)O.[Br-].[C-]#[O+].[C-]#[O+].[C-]#[O+].[Re+]` (stereo not drawn) [ReL3, Tricarbonyl(2-[3-(5-{7-[5-(bis-pyridin-2-ylmethyl-amino)-5-carboxy-pentylcarbamoyl]-heptanoylamino}-1-carboxy-pentyl)-ureido]-pentanedioic acid)rehenium bromide] gave a Ki of 10.3 nM.
Turning to `O=C(O)CCC(NC(=O)NC(CCCCNC(=O)CCCCCCC(=O)NC(CCCCN(Cc1ccc2ccccc2n1)Cc1ccc2ccccc2n1)C(=O)O)C(=O)O)C(=O)O.[Br-].[C-]#[O+].[C-]#[O+].[C-]#[O+].[Re+]` (stereo not drawn) [ReL2, Tricarbonyl(2-[3-(5-{7-[5-(bis-quinolin-2-ylmethyl-amino)-1-carboxy-pentylcarbamoyl]-heptanoylamino}-1-carboxy-pentyl)-ureido]-pentanedioic acid) rhenium bromide], in data set [2] (at 321 nm), the extinction coefficient amounted to 17200 M⁻¹. Further, the absorbance maximum in data set [2] (electronic spectrum) was determined as 321 nm. The compound also gave a fluorescence quantum yield in data set [2] (ethylene glycol under argon) of 0.018. The same compound displayed a fluorescence emission in data set [2] (excitation at 321 nm) of 550 nm. For the same compound, the fluorescence lifetime in data set [2] (λem = 550 nm, ethylene glycol under argon) is reported as 11.8 μs. This compound had a Ki in data set [1] (setting [4]) of 0.5 nM. Also, the “PSMA inhibitory activity, fold higher than ReL1” value in data set [1] (relative to ReL1) was found to be 20 fold. Moreover, in data set [3], the “fluorescent signal in live cells (internalization)” value is listed as “weak but observable fluorescent signal”.
`O=C(O)CCC(NC(=O)NC(CCCCNC(=O)CCCCCCC(=O)NC(CCCCN(Cc1ccc2ccccc2n1)Cc1ccc2ccccc2n1)C(=O)O)C(=O)O)C(=O)O` (centres unmarked) [Compound L2, 2-[3-(5-{7-[5-(Bis-quinolin-2-ylmethyl-amino)-1-carboxy-pentylcarbamoyl]-heptanoylamino}-1-carboxy-pentyl)-ureido]-pentanedioic acid] came in with a Ki in data set [1] (setting [4]) of 0.17 nM.
For the compound `O=C(O)CCC(NC(=O)NC(CCCCN(Cc1ccccn1)Cc1ccccn1)C(=O)O)C(=O)O.[Br-].[C-]#[O+].[C-]#[O+].[C-]#[O+].[Re+]` (stereo not drawn) [ReL6, Tricarbonyl(2-{3-[5-(bis-pyridin-2-ylmethyl-amino)-1-carboxy-pentyl]-ureido}-pentanedioic acid)rhenium bromide], in data set [1], the “PSMA inhibitory activity (in words)” value is on record as “very low PSMA inhibitory activity, the lowest in the entire series”. This compound also displayed a Ki in data set [1] (setting [4]) of 200 nM.
Regarding `O=C(O)CCC(NC(=O)NC(CCCCNC(=O)CCCCCCCN(Cc1ccccn1)Cc1ccccn1)C(=O)O)C(=O)O` (centres unmarked) [Compound L5, 2-(3-{5-[8-(Bis-pyridin-2-ylmethyl-amino)-octanoylamino]-1-carboxy-pentyl}-ureido)-pentanedioic Acid], in data set [1], the “PSMA inhibitory activity (in words)” value is “low nanomolar”.

(Values after paper PMC3336105 (Journal of Medicinal Chemistry, 2008).)
